ChEMBL document CHEMBL1667727, “Sesquiterpenes from Chloranthus japonicus” (J Nat Prod, 2011)

How the values were obtained:
Assay type in all cases: functional, cell-based
SK-OV-3 = assay: Cytotoxicity against human SKOV3 cells by MTT assay
Method in brief: (§1)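 In vitro cytotoxicity testing against a panel of eight cultured human tumor lines. Tissue origins: Lovo (colorectal cancer), Hepg2 (hepatoma), OSRC-2 (renal carcinoma), A549 (lung epithelial carcinoma), SKOV3 (ovarian carcinoma), HeLa (cervical cancer), MCF-7 (breast cancer) and SGC-7901 (gastric adenocarcinoma).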

SGC-7901 = assay: Cytotoxicity against human SGC7901 cells by MTT assay; method in brief: as §1
HepG2 = assay: Cytotoxicity against human HepG2 cells by MTT assay; method in brief: as §1
MCF7 = assay: Cytotoxicity against human MCF7 cells by MTT assay; method in brief: as §1
LoVo = assay: Cytotoxicity against human LoVo cells by MTT assay; method in brief: as §1
HeLa = assay: Cytotoxicity against human HeLa cells by MTT assay; method in brief: as §1
OS-RC-2 = assay: Cytotoxicity against human OS-RC2 cells by MTT assay; method in brief: as §1
A549 = assay: Cytotoxicity against human A549 cells by MTT assay; method in brief: as §1

Measured: IC50

CC1=C2CC3=C(CO)[C@H]4C[C@H]4[C@]3(C)C[C@@H]2OC1=O [CHLORAJAPOLIDE C]
> 10 µM: SK-OV-3 | SGC-7901 | HepG2 | MCF7 | LoVo | HeLa | OS-RC-2 | A549

CC1=C2[C@@H]3O[C@H](O)C4=C3[C@@](C)(C[C@@H]2OC1=O)[C@@H]1C[C@H]41 [CHLORAJAPOLIDE B]
> 10 µM: SK-OV-3 | SGC-7901 | HepG2 | MCF7 | LoVo | HeLa | OS-RC-2 | A549

CC1=C2[C@H](O)C3=C(C=O)[C@H]4C[C@H]4[C@]3(C)C[C@@H]2OC1=O [CHLORAJAPOLIDE A]
> 10 µM: SK-OV-3 | SGC-7901 | HepG2 | MCF7 | LoVo | HeLa | OS-RC-2 | A549

C/C=C(\C)C(=O)OC[C@@]1(O)C2[C@@H](O)C3=C(COC(=O)CCC(=O)OC)C(=O)O[C@@]34[C@@H]3C5=C(C[C@H]4[C@@]2(C)[C@@H]2C[C@@H]21)[C@H]1C[C@H]1[C@]5(C)[C@@H](O)C(=O)/C3=C(/C)C(=O)OC (some centres undefined) [CHLORAJAPONOL]
> 10 µM: SK-OV-3 | SGC-7901 | HepG2 | MCF7 | LoVo | HeLa | OS-RC-2 | A549

C=C1[C@H]2C[C@H]2[C@]2(C)C[C@]3(O[C@@H]4O[C@H](CO)[C@@H](O)[C@H](O)[C@H]4O)OC(=O)C(C)=C3C[C@@H]12 [CHLORAJAPOSIDE]
> 10 µM: SK-OV-3 | SGC-7901 | HepG2 | MCF7 | LoVo | HeLa | OS-RC-2 | A549

CC1=C2C[C@@H]3[C@@](C)(C[C@@H]2OC1=O)[C@@H]1C[C@@H]1[C@]3(O)CO [CHLORAJAPOLIDE D]
> 10 µM: SK-OV-3 | SGC-7901 | HepG2 | MCF7 | LoVo | HeLa | OS-RC-2 | A549

CC1=C2C[C@@H]3[C@@](C)(C[C@]2(O)OC1=O)[C@H](O)CC[C@@]3(C)O [CHLORAEUDOLIDE]
> 10 µM: SK-OV-3 | SGC-7901 | HepG2 | MCF7 | LoVo | HeLa | OS-RC-2 | A549

CO[C@@]12OC(=O)C(CO)=C1C[C@H]1[C@H](COC(C)=O)[C@H]3C[C@H]3[C@]1(C)[C@@H]2O [CHLORAJAPOLIDE E]
> 10 µM: SK-OV-3 | SGC-7901 | HepG2 | MCF7 | LoVo | HeLa | OS-RC-2 | A549
